Assay results taken from publication PMC4727981 (Archives of biochemistry and biophysics, 2015).
Values joined by “and” are separate entries in the source; they are usually repeats but may differ in a detail not shown here. Identical values can stand only once. Like-named read-outs stand apart in the source and are kept apart here.

Tests used:
human KIAA1363 [1] = biological target: T1, human KIAA1363 (Homo sapiens, UniProt Q6PIU2); format: biochemical; conditions: for kreact (calculated reactivation rate constant): calculated with Eqn. 7 / kinact ratio
T1 sequence (Q6PIU2 1-416 isoform Q6PIU2-2): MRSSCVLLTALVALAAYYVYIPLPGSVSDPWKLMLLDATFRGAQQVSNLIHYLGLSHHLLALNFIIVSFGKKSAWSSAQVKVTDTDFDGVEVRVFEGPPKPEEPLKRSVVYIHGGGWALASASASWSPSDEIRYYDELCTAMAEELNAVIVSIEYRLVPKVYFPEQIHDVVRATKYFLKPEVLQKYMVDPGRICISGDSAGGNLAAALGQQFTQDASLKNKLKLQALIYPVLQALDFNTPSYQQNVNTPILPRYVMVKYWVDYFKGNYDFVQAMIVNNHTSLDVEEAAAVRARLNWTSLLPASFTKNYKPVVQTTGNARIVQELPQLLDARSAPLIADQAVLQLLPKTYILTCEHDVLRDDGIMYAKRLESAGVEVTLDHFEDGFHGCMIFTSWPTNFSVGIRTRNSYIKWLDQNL

human CES1 = biological target: T2, human CES1 (Homo sapiens, UniProt P23141); format: biochemical; conditions: for kinact/Ki (bimolecular rate constant): linear fit
T2 sequence (P23141 18-566 isoform P23141-3 limits assumed): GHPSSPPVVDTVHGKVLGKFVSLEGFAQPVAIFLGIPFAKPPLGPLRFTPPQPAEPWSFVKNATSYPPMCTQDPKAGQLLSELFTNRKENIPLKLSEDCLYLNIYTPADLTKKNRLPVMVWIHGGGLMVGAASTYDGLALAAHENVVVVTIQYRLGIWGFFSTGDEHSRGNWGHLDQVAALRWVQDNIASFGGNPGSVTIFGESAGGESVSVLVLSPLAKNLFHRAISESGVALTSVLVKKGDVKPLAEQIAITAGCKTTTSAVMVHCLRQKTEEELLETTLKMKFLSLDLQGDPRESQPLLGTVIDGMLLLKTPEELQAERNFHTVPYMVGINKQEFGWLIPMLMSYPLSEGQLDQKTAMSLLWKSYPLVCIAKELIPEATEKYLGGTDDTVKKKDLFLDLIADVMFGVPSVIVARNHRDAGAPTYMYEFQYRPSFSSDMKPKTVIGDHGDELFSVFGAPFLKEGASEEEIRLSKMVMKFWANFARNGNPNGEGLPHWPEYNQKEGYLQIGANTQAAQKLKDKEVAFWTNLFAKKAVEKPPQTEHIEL
Summary of the method: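 Oxon at various concentrations plus 4-MUBA (250 μM) prewarmed 5 min at 37°C. Lysate (0.1 mg/ml final) then starts the reaction. 4-Methylumbelliferone fluorescence ([…]) is followed 45 min, with the mock-lysate signal subtracted. Curves are fit to a single exponential without reactivation to give kobs per concentration. Ki′ is substrate-corrected (Km 227 μM).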

human KIAA1363 [2] = biological target: T1, human KIAA1363; assay: Reactivation of oxon-inhibited KIAA1363 activity after 100-fold dilution; format: biochemical; conditions: CPO 1 μM 15 min, diluted 100-fold, up to 60 min at 37°C
Summary of the method: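 KIAA1363-transfected COS-7 lysate (1 mg/ml protein, 50 mM Tris-HCl pH 7.4) preincubated 15 min at 37°C with 1 μM oxon in ethanol (2% v/v), or ethanol alone as control. Reactions are diluted 1:100 in the same buffer and incubated 60 min at 37°C. Aliquots are taken every 10 min to assay residual 4-MUBA hydrolysis by fluorescence.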

recombinant CES1 = recombinant CES1 ref 7; cited from earlier work
recombinant PON1^Q192 = recombinant PON1^Q192 ref 30; cited from earlier work
recombinant PON1^R192 = recombinant PON1^R192 ref 30; cited from earlier work
[3] = tested on: KIAA1363 in mouse brain membranes; conditions: cited from earlier work
[4] = tested on: KIAA1363 in mouse brain membranes; conditions: 1 nM [3H]-CPO, cited from earlier work
human KIAA1363 [5] = biological target: T1, human KIAA1363; format: biochemical; conditions: data not shown
[6] = means of 2–4 independent experiments

CCOP(=O)(OCC)Oc1nc(Cl)c(Cl)cc1Cl [CPO, O,O′-Diethyl 3,5,6-trichloro-2-pyridyl phosphate]
corrected kinact/Ki, fold higher than for PO (human KIAA1363 [1]): ~ 10 fold
kinact/Ki (corrected bimolecular rate constant) (human KIAA1363 [1]): 4.4(±0.4) × 10^6 s^−1M^−1
ratio kinact/kreact (phosphorylation/dephosphorylation) (human KIAA1363 [1]): 16
kreact (calculated reactivation rate constant) (human KIAA1363 [1]): 0.0004 s⁻¹ and 0.00043 ± 0.00019 s⁻¹
kinact (human KIAA1363 [1]; [6]): 0.0069 ± 0.0007 s⁻¹
kinact (human KIAA1363 [1]; representative graph Fig. 6A): 0.0062 s⁻¹
kinact/Ki (bimolecular rate constant) (human CES1): 6.7(±4.2) × 10^6 s^−1M^−1
kinact/Ki (human CES1; representative graph Fig. 6B, assuming Ki ≫ [I]): 2.5 × 10^6 s^−1M^−1
kreact determined by dilution approach (human KIAA1363 [2]): 0.00038 s⁻¹
kinact/Ki (recombinant CES1): ~ 10^7 s^−1M^−1
catalytic efficiency for hydrolysis of CPO (recombinant PON1^Q192): 90000 M⁻¹ s⁻¹
catalytic efficiency for hydrolysis of CPO (recombinant PON1^R192): 150000 M⁻¹ s⁻¹
hydrolysis (turnover) of CPO by KIAA1363 ([3]; 1 nM CPO, 60 min ref 9): 100%
hydrolysis of CPO by KIAA1363 ([3]; 60 min incubation ref 9): hydrolyzed completely
hydrolysis of 1 nM [3H]-CPO by brain membranes from wildtype mice ([3]; 60 min incubation ref 10): completely hydrolyzed
added CPO covalently bound to KIAA1363 ([4]; 5 min ref 10): 48 mol %
added CPO present as diethylphosphoryl (non-aged) adduct ([4]; 5 min ref 10): 44 mol %
added CPO present as monoethylphosphoryl (aged) adduct ([4]; 5 min ref 10): 4 mol %
CPO completely hydrolyzed to trichloropyridinol and diethylphosphate ([4]; 60 min ref 10): 75 mol %
added CPO as covalent phosphoryl adduct on KIAA1363 ([4]; 60 min ref 10): 25 mol %
added CPO present as diethylphosphoryl adduct ([4]; 60 min ref 10): 13 mol %
added CPO present as monoethylphosphoryl adduct ([4]; 60 min ref 10): 12 mol %

CCOP(=O)(OCC)Oc1ccc([N+](=O)[O-])cc1 [PO, O,O′-diethyl p-nitrophenyl phosphate]
kinact, fold lower than kinact for CPO (human KIAA1363 [1]): 7.5 fold
kinact/Ki (corrected bimolecular rate constant) (human KIAA1363 [1]): 0.4 × 10^6 s^−1M^−1
ratio kinact/kreact (phosphorylation/dephosphorylation) (human KIAA1363 [1]): 3.4
kreact (calculated reactivation rate constant) (human KIAA1363 [1]): 0.0003 s⁻¹
kinact (human KIAA1363 [1]; [6]): 0.00092 s⁻¹
kinact/Ki (bimolecular rate constant) (human CES1): 1.5 × 10^6 s^−1M^−1

CCCCCCCC/C=C\CCCCCCCC(=O)Oc1ccc2c(C)cc(=O)oc2c1 [4-methylumbelliferyl oleate]
hydrolysis by KIAA1363 (human KIAA1363 [5]): could not detect any activity

CCCCCCCC/C=C\CCCCCCCC(=O)O[C@H]1CC[C@@]2(C)C(=CC[C@H]3[C@@H]4CC[C@H]([C@H](C)CCCC(C)C)[C@@]4(C)CC[C@@H]32)C1 [cholesteryl oleate]
hydrolysis by KIAA1363 (human KIAA1363 [5]): could not detect any activity
